Results on four molecules are retold here after paper PMC7825275 (Cancer chemotherapy and pharmacology, 2019).

Data set [1] in a line: Ultrafilterable carboplatin. Type of data set: in vivo, human. In a few lines: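 Ultrafilterable platinum was measured by atomic absorption spectrophotometry in patient plasma. […] Plasma was spun at ~1,000 x g for 10 min and stored at −70°C or colder. Parameters were derived non-compartmentally. AUC targeting bias and precision were taken as mean prediction error and root mean squared prediction error. Cycles were compared by 2-sided exact Wilcoxon signed rank.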

Data set [2] concerns patients with advanced solid tumors. Type of data set: in vivo, human. To be noted: with veliparib 100 mg BID and carboplatin AUC 6. In a few lines:
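Standard 3+3 escalation with modified Fibonacci steps. Oral veliparib was given every 12 h on days 1–7 of 21-day cycles, with IV carboplatin/paclitaxel on day 3. For the first 46 patients, cycle 1 was chemotherapy alone and DLT was scored in cycle 2; afterwards all three agents were given in cycle 1, which was the DLT cycle. Growth factors were barred in cycles 1–2. MTD was the highest dose with ≤1/6 DLTs.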

A short description of data set [3]: Paclitaxel plasma pharmacokinetics. It is filed as in vivo, human. To be noted: cycle 1 (veliparib -) vs cycle 2 (veliparib +). In a few lines:
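Patient plasma from heparinized blood drawn pre-dose and at 0.5–24 h after start of IV paclitaxel infusion, in the chemotherapy-alone lead-in cycle and in the veliparib cycle (day 3). Samples were spun at ~1,000 x g for 10 min and plasma held at −70°C or colder. Quantitation was by LC-MS/MS with [13C6]-paclitaxel internal standard. Parameters were derived non-compartmentally and paired cycles compared by 2-sided exact Wilcoxon signed rank.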

The subject of another data set is patients. Particulars: days 1-5, with veliparib 10 mg bid; cited from earlier work.
Data set [4] has as its system patients with advanced solid tumors. Kind of data set: Toxicity by grade. Type of data set: in vivo, human. Particulars: initial cycle of carboplatin and paclitaxel without veliparib. In a few lines:
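Adverse events were tabulated descriptively as maximum grade in three groups: the chemotherapy-only lead-in cycle, the first veliparib-containing cycle, and all cycles. CBC and serum chemistry including liver function tests were drawn weekly during cycles 1–2, then at the start of every cycle. Veliparib was oral, twice daily on days 1–7; carboplatin/paclitaxel were IV every 21 days.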

Take `N.N.O=C([O-])C1(C(=O)[O-])CCC1.[Pt+2]` [carboplatin]: the “Carboplatin exposure, effect of the presence of veliparib or veliparib dose” value in data set [1] (cycle 1 (veliparib -) vs cycle 2 (veliparib +)) is on record as “not impacted”. In addition, in data set [1] (in the absence of veliparib), the “ME as % of AUC 6 mg•min/mL” value was found to be 31% and the “RMSE as % of AUC 6 mg•min/mL” value came to 57%. For the same molecule, in data set [1] (in the presence of veliparib), the “ME as % of AUC 6 mg•min/mL” value was determined as 22% and the “RMSE as % of AUC 6 mg•min/mL” value is 45%.
As to `CC(=O)O[C@H]1C(=O)[C@@]2(C)[C@H]([C@H](OC(=O)c3ccccc3)[C@]3(O)C[C@H](OC(=O)[C@H](O)[C@@H](NC(=O)c4ccccc4)c4ccccc4)C(C)=C1C3(C)C)[C@]1(OC(C)=O)CO[C@@H]1C[C@@H]2O` [paclitaxel], the “MTD and RP2D, paclitaxel dose” value in data set [2] is on record as 200 mg/m^2. In addition, the “paclitaxel exposure, effect of the presence of veliparib or veliparib dose” value in data set [3] is recorded as “not impacted”.
For `CC[C@@]1(O)C(=O)OCc2c1cc1n(c2=O)Cc2cc3c(CN(C)C)c(O)ccc3nc2-1` [topotecan], the “MTD, topotecan dose” value in the data set on patients is given as 0.6 mg.
Take carboplatin and paclitaxel: in data set [4], the “neutropenia grade 3” value is 20%; the “neutropenia grade 4” value worked out at 24%; the “neutropenia, % of patients” value is listed as 56%.
